Values after ≈ are worked out from the molar mass of the structure shown.
How the values were obtained:
Format in all cases: functional
[1] = tested on: Mycobacterium tuberculosis; test: Antimycobacterial activity against Mycobacterium tuberculosis 3614 harbouring wild type KatG and InhA Ile21Thr mutant assessed as reduction in bacterial growth incubated for 7 days by resazurin dye based assay
How it was run: (§1)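 REMA broth microdilution: DMSO stocks diluted in 7H9-OADC, standardized inoculum added, final 0.98 to 250 μg/mL; 7 days at 35 °C in normal atmosphere, then 0.01% resazurin and a further 24 h at 35 °C. Read visually. MIC is the lowest concentration preventing the blue-to-pink change. Three independent assays on different days; isoniazid reference, medium, sterility and growth ±2.5% DMSO controls.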

[2] = tested on: Mycobacterium tuberculosis; test: Antimycobacterial activity against Mycobacterium tuberculosis 71A harbouring KatG Ser315Thr mutant and wild type InhA assessed as reduction in bacterial growth incubated for 7 days by resazurin dye based assay; how it was run: as §1
[3] = tested on: Mycobacterium tuberculosis; test: Antimycobacterial activity against Mycobacterium tuberculosis 19 harbouring KatG Ser315Thr mutant and wild type InhA assessed as reduction in bacterial growth incubated for 7 days by resazurin dye based assay; how it was run: as §1
[4] = tested on: Mycobacterium tuberculosis; test: Antimycobacterial activity against Mycobacterium tuberculosis 73A harbouring KatG Ser315Thr mutant and wild type InhA assessed as reduction in bacterial growth incubated for 7 days by resazurin dye based assay; how it was run: as §1
[5] = tested on: Mycobacterium tuberculosis; test: Antimycobacterial activity against Mycobacterium tuberculosis 91 harbouring KatG Ser315Thr mutant and wild type InhA assessed as reduction in bacterial growth incubated for 7 days by resazurin dye based assay; how it was run: as §1
[6] = tested on: Mycobacterium tuberculosis; test: Antimycobacterial activity against Mycobacterium tuberculosis BRF45 harbouring KatG Ser315Thr mutant and wild type InhA assessed as reduction in bacterial growth incubated for 7 days by resazurin dye based assay; how it was run: as §1
[7] = tested on: Mycobacterium tuberculosis; test: Antimycobacterial activity against Mycobacterium tuberculosis BRF57 harbouring KatG Ser315Thr mutant and wild type InhA assessed as reduction in bacterial growth incubated for 7 days by resazurin dye based assay; how it was run: as §1
[8] = tested on: Mycobacterium tuberculosis; test: Antimycobacterial activity against Mycobacterium tuberculosis BRF14 harbouring KatG Ser315Thr mutant and wild type InhA assessed as reduction in bacterial growth incubated for 7 days by resazurin dye based assay; how it was run: as §1
[9] = tested on: Mycobacterium tuberculosis; test: Antimycobacterial activity against Mycobacterium tuberculosis BRF16 harbouring KatG Ser315Thr mutant and wild type InhA assessed as reduction in bacterial growth incubated for 7 days by resazurin dye based assay; how it was run: as §1

How did the MIC [1] turn out when `COC(=O)c1cc2c([nH]c3ccccc32)c(-c2ccc(N(C)C)cc2)n1` was run?
Its MIC is 90.54 µM (≈ 31.3 µg/mL).

And the MIC [2]?
The MIC was >724.32 µM.

What about the MIC [3] of the same molecule?
The MIC was 90.55 µM (≈ 31.3 µg/mL).

What about the MIC [4] of the same molecule?
The MIC was 90.54 µM (≈ 31.3 µg/mL).

And the MIC [5]?
Its MIC is 180.36 µM (≈ 62.3 µg/mL).

And the MIC [6]?
Its MIC is 90.54 µM (≈ 31.3 µg/mL).

What about the MIC [7] of the same molecule?
The MIC was 362.16 µM (≈ 125 µg/mL).

And the MIC [8]?
The MIC was 724.32 µM (≈ 250 µg/mL).

What about the MIC [9] of the same molecule?
The MIC was 362.16 µM.

For `O=C(NN1C(=O)CCC1=O)c1cc2c([nH]c3ccccc32)c(-c2ccc(F)cc2)n1`, which MIC [1] is on record?
The MIC was 155.43 µM (≈ 62.5 µg/mL).

And the MIC [2]?
The MIC was 310.86 µM (≈ 125 µg/mL).

What about the MIC [3] of the same molecule?
The MIC was 155.43 µM (≈ 62.5 µg/mL).

What about the MIC [4] of the same molecule?
The MIC was 77.72 µM (≈ 31.3 µg/mL).

And the MIC [5]?
The MIC was 310.86 µM (≈ 125 µg/mL).

And the MIC [6]?
Its MIC is 77.72 µM (≈ 31.3 µg/mL).

And the MIC [7]?
Its MIC is 310.86 µM (≈ 125 µg/mL).

And the MIC [8]?
The MIC was 310.86 µM (≈ 125 µg/mL).

What about the MIC [9] of the same molecule?
The MIC was 62.5 µg/mL.

For `O=C(NN1C(=O)c2ccccc2C1=O)c1cc2c([nH]c3ccccc32)c(-c2cccc([N+](=O)[O-])c2)n1`, which MIC [1] is on record?
The MIC was 261.99 µM (≈ 125 µg/mL).

And the MIC [2]?
Its MIC is >523.99 µM.

What about the MIC [3] of the same molecule?
Its MIC is 261.99 µM (≈ 125 µg/mL).

And the MIC [4]?
The MIC was 261.99 µM (≈ 125 µg/mL).

What about the MIC [5] of the same molecule?
Its MIC is >523.99 µM.

And the MIC [6]?
Its MIC is 261.99 µM (≈ 125 µg/mL).

What about the MIC [7] of the same molecule?
Its MIC is >523.99 µM.

And the MIC [8]?
Its MIC is 523.99 µM (≈ 250 µg/mL).

What about the MIC [9] of the same molecule?
Its MIC is 261.99 µM.

For `O=C(NN1C(=O)c2ccccc2C1=O)c1cc2c([nH]c3ccccc32)c(-c2ccccc2)n1`, which MIC [1] is on record?
The MIC was 144.64 µM (≈ 62.5 µg/mL).

What about the MIC [2] of the same molecule?
Its MIC is 289.27 µM (≈ 125 µg/mL).

What about the MIC [3] of the same molecule?
The MIC was 144.64 µM (≈ 62.5 µg/mL).

And the MIC [4]?
The MIC was 144.64 µM (≈ 62.5 µg/mL).

And the MIC [5]?
Its MIC is 289.27 µM (≈ 125 µg/mL).

What about the MIC [6] of the same molecule?
Its MIC is 144.64 µM (≈ 62.5 µg/mL).

What about the MIC [7] of the same molecule?
The MIC was 289.27 µM (≈ 125 µg/mL).

And the MIC [8]?
Its MIC is 289.27 µM (≈ 125 µg/mL).

And the MIC [9]?
The MIC was 289.27 µM.

`O=C(NN1C(=O)c2ccccc2C1=O)c1cc2c([nH]c3ccccc32)c(-c2ccc(F)cc2)n1` was tested. Which MIC [1] did it give?
The MIC was 138.85 µM (≈ 62.5 µg/mL).

What about the MIC [2] of the same molecule?
Its MIC is 277.71 µM (≈ 125 µg/mL).

What about the MIC [3] of the same molecule?
The MIC was 138.85 µM (≈ 62.5 µg/mL).

And the MIC [4]?
The MIC was 138.85 µM (≈ 62.5 µg/mL).

What about the MIC [5] of the same molecule?
The MIC was 277.71 µM (≈ 125 µg/mL).

And the MIC [6]?
Its MIC is 138.85 µM (≈ 62.5 µg/mL).

And the MIC [7]?
Its MIC is 277.71 µM (≈ 125 µg/mL).

And the MIC [8]?
The MIC was 138.85 µM (≈ 62.5 µg/mL).

And the MIC [9]?
Its MIC is 138.85 µM.

Which results are given for `NNC(=O)c1ccncc1` [ISONIAZID]?
MIC [1]: 4 µM (≈ 0.549 µg/mL); MIC [2]: 4 µM (≈ 0.549 µg/mL); MIC [3]: 2 µM (≈ 0.274 µg/mL); MIC [4]: 4 µM (≈ 0.549 µg/mL); MIC [5]: 2 µM (≈ 0.274 µg/mL); MIC [6]: 4 µM (≈ 0.549 µg/mL); MIC [7]: 4 µM (≈ 0.549 µg/mL); MIC [8]: 8 µM (≈ 1.1 µg/mL); MIC [9]: 8 µM

Source: ChEMBL document CHEMBL4602632, “Synthesis and anti-Mycobacterium tuberculosis activity of imide-β-carboline and carbomethoxy-β-carboline derivatives” (Eur J Med Chem, 2020)
